Tests used:
[1] = biological target: T1, Nonstructural protein 5A (Hepatitis C virus) (UniProt Q5L478); assay: Inhibition of NS5A in HCV genotype 3a infected in HuH7 replicon cells assessed as decrease in viral replication after 3 days by RT-PCR method; type: cell-based; conditions: Hepatitis C virus subtype 3a
T1 sequence (whole entry): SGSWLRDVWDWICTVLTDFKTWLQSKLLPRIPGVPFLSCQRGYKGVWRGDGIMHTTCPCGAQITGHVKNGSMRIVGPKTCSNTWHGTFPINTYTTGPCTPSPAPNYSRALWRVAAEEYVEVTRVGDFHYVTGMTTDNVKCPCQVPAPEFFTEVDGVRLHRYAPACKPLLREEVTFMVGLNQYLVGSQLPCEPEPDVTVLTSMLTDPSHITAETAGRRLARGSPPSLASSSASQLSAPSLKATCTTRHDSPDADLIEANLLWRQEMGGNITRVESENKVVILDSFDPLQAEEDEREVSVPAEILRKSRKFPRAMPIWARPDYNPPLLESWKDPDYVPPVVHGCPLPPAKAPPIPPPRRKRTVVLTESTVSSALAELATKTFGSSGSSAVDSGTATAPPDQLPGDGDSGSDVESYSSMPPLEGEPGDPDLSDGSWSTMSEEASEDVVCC

[2] = biological target: T1, Nonstructural protein 5A (Hepatitis C virus); assay: Inhibition of NS5A in HCV genotype 4a infected in HuH7 replicon cells assessed as decrease in viral replication after 3 days by RT-PCR method; type: cell-based; conditions: Hepatitis C virus subtype 4a
[3] = AUC in Wistar Han rat at 100 mg/kg, po by LC/MS method; type: ADME, organism-based; conditions: in vivo
How it was run: (§1)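 Single rising oral dose study in fed male Wistar Han rats, dosed PO in 10% TWEEN at the indicated doses. Plasma was obtained by centrifuging the blood, and compound levels were determined by LC/MS.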

[4] = AUC in Wistar Han rat at 300 mg/kg, po by LC/MS method; type: ADME, organism-based; conditions: in vivo; how it was run: as §1
[5] = biological target: T1, Nonstructural protein 5A (Hepatitis C virus); assay: Inhibition of NS5A Q30R mutant in HCV genotype 1a infected in HuH7 replicon cells assessed as decrease in viral replication after 3 days by RT-PCR method; type: cell-based; conditions: Hepatitis C virus subtype 1a
[6] = system: Hepatitis C virus subtype 1a; assay: Resistance ratio of EC90 for NS5A Q30R mutant in HCV genotype 1a infected in HuH7 replicon cells to EC90 for NS5A in HCV genotype 1a infected in HuH7 replicon cells; type: cell-based
[7] = system: Hepatitis C virus subtype 1a; assay: Resistance ratio of EC90 for NS3 R155K mutant in HCV genotype 1a infected in HuH7 replicon cells to EC90 for NS5A in HCV genotype 1a infected in HuH7 replicon cells; type: cell-based
[8] = system: Hepatitis C virus subtype 1a; assay: Resistance ratio of EC90 for NS5A Y93H mutant in HCV genotype 1a infected in HuH7 replicon cells to EC90 for NS5A in HCV genotype 1a infected in HuH7 replicon cells; type: cell-based
[9] = system: NS3 (Hepatitis C virus), A3EZJ3 [A156T]; assay: Inhibition of NS3 A156T mutant in HCV genotype 1b infected in HuH7 replicon cells assessed as decrease in viral replication after 3 days by RT-PCR method; type: cell-based; conditions: Hepatitis C virus subtype 1b
[10] = biological target: T1, Nonstructural protein 5A (Hepatitis C virus); assay: Inhibition of NS5A L31M mutant in HCV genotype 2a infected in HuH7 replicon cells assessed as decrease in viral replication after 3 days by RT-PCR method; type: cell-based; conditions: Hepatitis C virus subtype 2a
[11] = Resistance ratio of EC90 for NS5A in HCV genotype 1b infected in HuH7 replicon cells to EC90 for NS5A in HCV genotype 1a infected in HuH7 replicon cells; type: cell-based
[12] = Resistance ratio of EC90 for NS3 A156T mutant in HCV genotype 1b infected in HuH7 replicon cells to EC90 for NS5A in HCV genotype 1a infected in HuH7 replicon cells; type: cell-based
[13] = Resistance ratio of EC90 for NS5A in HCV genotype 2a infected in HuH7 replicon cells to EC90 for NS5A in HCV genotype 1a infected in HuH7 replicon cells; type: cell-based
[14] = Resistance ratio of EC90 for NS5A M31V mutant in HCV genotype 2b infected in HuH7 replicon cells to EC90 for NS5A in HCV genotype 1a infected in HuH7 replicon cells; type: cell-based
[15] = Resistance ratio of EC90 for NS5A Y93H mutant in HCV genotype 3a infected in HuH7 replicon cells to EC90 for NS5A in HCV genotype 1a infected in HuH7 replicon cells; type: cell-based

What does the source list for `COC(=O)N[C@H](C(=O)N1CCC[C@H]1c1ncc(-c2cc(F)c3c(c2)O[C@@H](c2ccc(C4CC4)s2)n2c-3cc3cc(-c4cnc([C@@H]5CCCN5C(=O)[C@@H](NC(=O)OC)[C@@H]5CCOC(C)(C)C5)[nH]4)ccc32)[nH]1)C(C)C`?
EC90 [1]: 1 to 6.6 pM; EC90 [2]: 6 pM; AUC [3]: 7.82 µM·h; AUC [4]: 14.7 µM·h; EC90 [5]: 120 pM; Ratio [6]: 28; Ratio [7]: < 1; Ratio [8]: 8; EC90 [9]: 4 pM; EC90 [10]: 25 pM; Ratio [11]: 1; Ratio [12]: 1; Ratio [13]: < 1; Ratio [14]: 5; Ratio [15]: 571

— ChEMBL document CHEMBL4177770, “Discovery of MK-6169, a Potent Pan-Genotype Hepatitis C Virus NS5A Inhibitor with Optimized Activity against Common Resistance-Associated Substitutions” (J Med Chem, 2018)
